The test system of experiment [1] is MCF7. Description: Cytotoxicity against human MCF7 cells assessed as cell survival at 0.0001 to 10 uM by MTT assay. Format: functional, cell-based. The conditions noted are these: TDE = time-dependent effect. An outline of the steps:
(§1)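 Cells seeded at 10,000 per well and treated with 0.0001–10 μM. Incubated at 37 °C in CO2 for 24, 48 or 72 h. Viable cells measured by MTT conversion. Time course shown at a fixed 0.01 μM.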

In experiment [2] the test system is A2780. Description: Cytotoxicity against human A2780 cells assessed as cell survival at 0.0001 to 10 uM by MTT assay. The format is functional, cell-based. The conditions noted are these: TDE = time-dependent effect. In short, it runs like this:
as §1

Experiment [3] relates to A2780. The experiment can be described thus: Cytotoxicity against human A2780 cells after 72 hrs by MTT assay. Format: functional, cell-based. To be noted: A2780, 72 h. An outline of the steps:
(§2)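 Cells exposed to 0.0001–10 μM for 72 h. Viability by MTT conversion, expressed as % of cells viable. IC50 taken as the concentration giving 50% inhibition of survival, from concentration–viability profiles. Three independent experiments, each in duplicate, averaged.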

In experiment [4] the test system is HepG2. The experiment can be described thus: Cytotoxicity against human HepG2 cells assessed as cell survival after 24 to 72 hrs by MTT assay. The format is functional, cell-based. An outline of the steps:
as §1

The test system of experiment [5] is C6. Description: Cytotoxicity against rat C6 cells assessed as cell survival after 24 to 72 hrs by MTT assay. The format is functional, cell-based. An outline of the steps: as §1
Experiment [6] relates to MCF7. The experiment can be described thus: Cell cycle arrest in human MCF7 cells assessed as accumulation at G0/G1 phase at 0.05 uM after 24 hrs by propidium iodide staining-based FACS flow cytometric analysis (reference value: 64.34%). The format is functional.
In experiment [7] the test system is HepG2. The experiment can be described thus: Cytotoxicity against human HepG2 cells after 72 hrs by MTT assay. The format is functional, cell-based. To be noted: HepG2, 72 h. In short, it runs like this: as §2
The test system of experiment [8] is MCF7. Description: Cell cycle arrest in human MCF7 cells assessed as accumulation at S phase at 0.05 uM after 24 hrs by propidium iodide staining-based FACS flow cytometric analysis (reference value: 9.74%). Format: functional.
In experiment [9] the test system is MCF7. Description: Cell cycle arrest in human MCF7 cells assessed as accumulation at G2/M phase at 0.05 uM after 24 hrs by propidium iodide staining-based FACS flow cytometric analysis (reference value: 25.92%). The format is functional.
In experiment [10] the test system is MCF7. Description: Induction of mitochondrial membrane depolarization in human MCF7 cells after 72 hrs by JC-1 staining-based FACS flow cytometric analysis (reference value: 1%). The format is functional.
Experiment [11] has as its system C6. Description: Cytotoxicity against rat C6 cells after 72 hrs by MTT assay. To be noted: C6, 72 h. Format: functional, cell-based. An outline of the steps: as §2
In experiment [12] the test system is C6. Description: Induction of apoptosis in rat C6 cells assessed as fragmentation of mitochondrial network at 50 nM after 72 hrs by MitoTracker Red CMXRos staining-based fluorescence microscopy. The format is functional, cell-based. In short, it runs like this: (§3)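 C6 glioma cells seeded at 100,000 per well and treated 72 h at 37 °C, 5% CO2, with 50 nM or 1 μM depending on compound. Mitochondria stained with 25 nM MitoTracker Red CMXRos and network morphology imaged against untreated controls. Over 10 cells examined per experiment, 3 independent experiments.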

The subject of experiment [13] is A2780. Description: Cytotoxicity against human A2780 cells assessed as cell survival after 24 to 72 hrs by MTT assay. Format: functional, cell-based. In short, it runs like this: as §1
The subject of experiment [14] is MCF7. The experiment can be described thus: Cytotoxicity against human MCF7 cells assessed as cell survival after 24 to 72 hrs by MTT assay. Format: functional, cell-based. In short, it runs like this:
as §1

Experiment [15] concerns C6. The experiment can be described thus: Cytotoxicity against rat C6 cells assessed as cell survival at 0.0001 to 10 uM by MTT assay. The format is functional, cell-based. To be noted: TDE = time-dependent effect. An outline of the steps:
as §1

In experiment [16] the test system is HepG2. The experiment can be described thus: Cytotoxicity against human HepG2 cells assessed as cell survival at 0.0001 to 10 uM by MTT assay. The format is functional, cell-based. The conditions noted are these: TDE = time-dependent effect. In short, it runs like this: as §1
Experiment [17] concerns MCF7. The experiment can be described thus: Cytotoxicity against human MCF7 cells after 72 hrs by MTT assay. Format: functional, cell-based. The conditions noted are these: MCF7, 72 h. In short, it runs like this:
as §2

In experiment [18] the test system is HepG2. Description: Selectivity ratio of IC50 for human MCF7 cells to IC50 for human HepG2 cells. The format is functional. In short, it runs like this: (§4)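 Ratio of two 72 h IC50 values, each from the same MTT viability assay. A2780, MCF-7, HepG2 and rat C6 glioma cells were treated at 0.0001–10 μM. Percent viability was calculated and IC50 taken as the concentration giving 50% survival inhibition. Means are from three independent experiments run in duplicate.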

Experiment [19] relates to MCF7. The experiment can be described thus: Cell cycle arrest in human MCF7 cells assessed as accumulation at G0/G1 phase at 5 uM after 24 hrs by propidium iodide staining-based FACS flow cytometric analysis (reference value: 64.34%). The format is functional.
The test system of experiment [20] is A2780. Description: Selectivity ratio of IC50 for human A2780 cells to IC50 for human HepG2 cells. Format: functional. An outline of the steps:
as §4

The subject of experiment [21] is C6. Description: Selectivity ratio of IC50 for human MCF7 cells to IC50 for rat C6 cells. Format: functional. An outline of the steps: as §4
Experiment [22] relates to MCF7. The experiment can be described thus: Cell cycle arrest in human MCF7 cells assessed as accumulation at S phase at 5 uM after 24 hrs by propidium iodide staining-based FACS flow cytometric analysis (reference value: 9.74%). Format: functional.
Experiment [23] has as its system MCF7. The experiment can be described thus: Cell cycle arrest in human MCF7 cells assessed as accumulation at G2/M phase at 5 uM after 24 hrs by propidium iodide staining-based FACS flow cytometric analysis (reference value: 25.92%). Format: functional.
Experiment [24] deals with A2780. Description: Selectivity ratio of IC50 for human A2780 cells to IC50 for rat C6 cells. The format is functional. An outline of the steps:
as §4

The subject of experiment [25] is C6. Description: Induction of apoptosis in rat C6 cells assessed as fragmentation of mitochondrial network at 1 uM after 72 hrs by MitoTracker Red CMXRos staining-based fluorescence microscopy. The format is functional, cell-based. An outline of the steps:
as §3

Activity calls are given as the source filed them. No cut-off for these calls is given here.

With `CC(C)[C@@H]1NC(=O)[C@H](C)OC(=O)[C@@H](C(C)C)NC(=O)[C@@H](C(C)C)OC(=O)[C@H](C(C)C)NC(=O)[C@H](C)OC(=O)[C@@H](C(C)(C)O)NC(=O)[C@@H](C(C)C)OC(=O)[C@H](C(C)C)NC(=O)[C@H](C)OC(=O)[C@@H](C(C)C)NC(=O)[C@@H](C(C)C)OC1=O`, the Activity entry with MCF7 [1] was “tde”; in the experiment on A2780 [2] it was “tde”; in the experiment with HepG2 [4], “Dose-dependent effect”; in the experiment on C6 [5], “Dose-dependent effect”; in the experiment with MCF7 [6], 55.44%; in the experiment on MCF7 [8] it was 23.07%. In addition, the Activity is 21.49% with MCF7 [9]; 12.1% in the experiment on MCF7 [10]; “Dose-dependent effect” in the experiment on A2780 [13]; “Dose-dependent effect” with MCF7 [14]; “tde” in the experiment with C6 [15]; “tde” with HepG2 [16]. The IC50 in the experiment on A2780 [3] is 4530 nM; with HepG2 [7] it was 4.3 nM; with C6 [11], 2.4 nM; in the experiment with MCF7 [17], 3850 nM. Moreover, the outcome in the experiment with C6 [12] was Active.
Consider `CC(C)[C@@H]1NC(=O)[C@H](C)OC(=O)[C@@H](C(C)C)NC(=O)[C@@H](C(C)C)OC(=O)[C@H](C(C)C)NC(=O)[C@H](C)OC(=O)[C@@H](C(C)C)NC(=O)[C@@H](C(C)C)OC(=O)[C@H](C(C)C)NC(=O)[C@H](C)OC(=O)[C@@H](C(C)C)NC(=O)[C@@H](C(C)C)OC1=O` [VALINOMYCIN], for which the “Ratio IC50” value in the experiment with HepG2 [18], with A2780 [20], in the experiment on C6 [21] and with A2780 [24] was 3 each time. The Activity entry in the experiment on MCF7 [1] is “tde”; with A2780 [2], “tde”; in the experiment with MCF7 [19] it was 56.07%; in the experiment with HepG2 [4], “Dose-dependent effect”; with C6 [5], “Dose-dependent effect”; in the experiment with MCF7 [22], 25.79%. Also, the Activity in the experiment on MCF7 [10] is 16%; with MCF7 [23], 18.15%; with A2780 [13], “Dose-dependent effect”; in the experiment with MCF7 [14], “Dose-dependent effect”; in the experiment with C6 [15], “tde”; with HepG2 [16], “tde”. Also, the IC50 in the experiment with A2780 [3] amounted to 2180 nM; with HepG2 [7], 0.8 nM; with C6 [11], 0.4 nM; with MCF7 [17], 1770 nM. Besides, the outcome in the experiment with C6 [12] was Active.
For the compound `CC(C)[C@@H]1NC(=O)[C@H](C)OC(=O)[C@@H](C(C)C)NC(=O)[C@@H](C(C)(C)O)OC(=O)[C@H](C(C)C)NC(=O)[C@H](C)OC(=O)[C@@H](C(C)C)NC(=O)[C@@H](C(C)C)OC(=O)[C@H](C(C)C)NC(=O)[C@H](C)OC(=O)[C@@H](C(C)C)NC(=O)[C@@H](C(C)C)OC1=O`, the IC50 is above 10000 nM in the experiment on A2780 [3], 197 nM in the experiment with HepG2 [7], 175 nM in the experiment on C6 [11] and above 10000 nM in the experiment with MCF7 [17]. Besides, the Activity was 55.63% with MCF7 [19]; 24.6% in the experiment with MCF7 [22]; 8.9% in the experiment on MCF7 [10]; 19.76% with MCF7 [23]; “tde” in the experiment on C6 [15]. Moreover, in the experiment on C6 [25], the outcome was Active.
As to `CC(C)[C@@H]1NC(=O)[C@H](C)OC(=O)[C@@H](C(C)C)NC(=O)[C@@H](C(C)C)OC(=O)[C@H](C(C)(C)O)NC(=O)[C@H](C)OC(=O)[C@@H](C(C)C)NC(=O)[C@@H](C(C)C)OC(=O)[C@H](C(C)C)NC(=O)[C@H](C)OC(=O)[C@@H](C(C)C)NC(=O)[C@@H](C(C)C)OC1=O`, the Activity entry was “tde” with MCF7 [1]; “tde” in the experiment with A2780 [2]; 57.53% in the experiment with MCF7 [19]; “Dose-dependent effect” in the experiment with HepG2 [4]; “Dose-dependent effect” in the experiment on C6 [5]; 25.57% with MCF7 [22]. For the same compound, the Activity is 15.6% with MCF7 [10]; 16.9% in the experiment with MCF7 [23]; “Dose-dependent effect” in the experiment on A2780 [13]; “Dose-dependent effect” in the experiment with MCF7 [14]; “tde” in the experiment on C6 [15]; “tde” in the experiment on HepG2 [16]. Moreover, the IC50 with A2780 [3] was found to be 2510 nM; in the experiment with HepG2 [7] it was 4.9 nM; with C6 [11], 2.9 nM; in the experiment with MCF7 [17] it was 3910 nM. The result with C6 [12] was Active.

Values taken from ChEMBL document CHEMBL3098060, “Antitumor potential of conjugable valinomycins bearing hydroxyl sites: in vitro studies” (ACS Med Chem Lett, 2013).
